{"source": "ChEMBL document CHEMBL1148178", "about": "“Dicranin, an antimicrobial and 15-lipoxygenase inhibitor from the moss Dicranum scoparium” (1993)", "key": {"Bacillus subtilis [1]": {"tested_on": "Bacillus subtilis", "assay": "Antibacterial activity against Bacillus subtilis NCIB 3610 at 1000 ug/disk after 24 hrs by disk diffusion assay", "assay_type": "functional", "settings": "read-out: Diameter of inhibition zone", "procedure,_shortened": "(§1)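 Sterile 6 mm filter-paper disc bearing sample set in the centre of a Petri dish of 15 ml plate count agar. Overlaid with 3 ml soft nutrient agar (nutrient broth + 0.7% agar) seeded with 1% of a 16–18 h culture of the test strain. Read-out is the diameter of the growth-free zone around the disc.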"}, "Staphylococcus aureus [2]": {"tested_on": "Staphylococcus aureus", "assay": "Antibacterial activity against Staphylococcus aureus T-AQ 49/YF29 at 1000 ug/disk after 24 hrs by disk diffusion assay", "assay_type": "functional", "settings": "read-out: Diameter of inhibition zone", "procedure,_shortened": "as §1"}, "Enterococcus faecalis [3]": {"tested_on": "Enterococcus faecalis", "assay": "Antibacterial activity against Streptococcus faecalis NCIB 775 at 1000 ug/disk after 24 hrs by disk diffusion assay", "assay_type": "functional", "settings": "read-out: Diameter of inhibition zone", "procedure,_shortened": "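Test material loaded onto 6 mm sterile filter-paper discs. Each disc sits at the centre of a plate of 15 ml plate count agar overlaid with 3 ml soft nutrient agar (nutrient broth + 0.7% agar) carrying 1% of a 16–18 h culture. Activity is read as the diameter of the no-growth zone around the disc.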"}, "Bacillus cereus [4]": {"tested_on": "Bacillus cereus", "assay": "Antibacterial activity against Bacillus cereus NCIB 3329 at 500 ug/disk after 24 hrs by disk diffusion assay", "assay_type": "functional", "settings": "read-out: Diameter of inhibition zone", "procedure,_shortened": "as §1"}, "[5]": {"tested_on": "Geobacillus stearothermophilus", "assay": "Antibacterial activity against Bacillus stearothermophilus NCA 1518 at 1000 ug/disk after 24 hrs by disk diffusion assay", "assay_type": "functional", "settings": "read-out: Diameter of inhibition zone", "procedure,_shortened": "as §1"}, "Enterococcus faecalis [6]": {"tested_on": "Enterococcus faecalis", "assay": "Antibacterial activity against Streptococcus faecalis NCIB 775 after 24 hrs by disk diffusion assay", "assay_type": "functional, organism-based", "procedure,_shortened": "as §1"}, "Bacillus subtilis [7]": {"tested_on": "Bacillus subtilis", "assay": "Antibacterial activity against Bacillus subtilis NCIB 3610 after 24 hrs by disk diffusion assay", "assay_type": "functional, organism-based", "procedure,_shortened": "as §1"}, "Pseudomonas aeruginosa": {"tested_on": "Pseudomonas aeruginosa", "assay": "Antibacterial activity against Pseudomonas aeruginosa ATCC 10145 after 24 hrs by disk diffusion assay", "assay_type": "functional, organism-based", "procedure,_shortened": "as §1"}, "Staphylococcus aureus [8]": {"tested_on": "Staphylococcus aureus", "assay": "Antibacterial activity against Staphylococcus aureus T-AQ 49/YF29 after 24 hrs by disk diffusion assay", "assay_type": "functional, organism-based", "procedure,_shortened": "as §1"}, "[9]": {"tested_on": "Geobacillus stearothermophilus", "assay": "Antibacterial activity against Bacillus stearothermophilus NCA 1518 after 24 hrs by disk diffusion assay", "assay_type": "functional, organism-based", "procedure,_shortened": "as §1"}, "Bacillus cereus [10]": {"tested_on": "Bacillus cereus", "assay": "Antibacterial activity against Bacillus cereus NCIB 3329 after 24 hrs by disk diffusion assay", "assay_type": "functional, organism-based", "procedure,_shortened": "as §1"}, "Pseudomonas putida": {"tested_on": "Pseudomonas putida", "assay": "Antibacterial activity against Pseudomonas putida T-AQ 18/YF18 after 24 hrs by disk diffusion assay", "assay_type": "functional, organism-based", "procedure,_shortened": "as §1"}, "Salmonella typhimurium": {"tested_on": "Salmonella typhimurium", "assay": "Antibacterial activity against Salmonella Typhimurium NCIB 10248 after 24 hrs by disk diffusion assay", "assay_type": "functional, organism-based", "settings": "Salmonella enterica subsp. enterica serovar Typhimurium", "procedure,_shortened": "as §1"}, "Escherichia coli": {"tested_on": "Escherichia coli", "assay": "Antibacterial activity against Escherichia coli B74-1 after 24 hrs by disk diffusion assay", "assay_type": "functional, organism-based", "procedure,_shortened": "as §1"}, "Glycine max": {"tested_on": "Glycine max", "assay": "Inhibition of soybean 15-LOX at 4 uM", "procedure,_shortened": "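15-lipoxygenase assay run by a literature method with arachidonic acid (40 μM) as substrate.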"}}, "note": "Active and inactive are the calls of the source. No cut-off for these calls is given here.", "data": [{"compound": "CCCCCC/C=C\\CCCCCCCC(=O)O", "note": "[PALMITOLEIC ACID]", "values": [{"measurement": "zone of inhibition at 1000 µg/disc", "setting": "Bacillus subtilis [1]", "value": 14, "unit": "mm"}, {"measurement": "zone of inhibition at 1000 µg/disc", "setting": "Staphylococcus aureus [2]", "value": 22, "unit": "mm"}, {"measurement": "zone of inhibition at 1000 µg/disc", "setting": "Enterococcus faecalis [3]", "value": 20, "unit": "mm"}, {"measurement": "zone of inhibition at 500 µg/disc", "setting": "Bacillus cereus [4]", "value": 14, "unit": "mm"}, {"measurement": "zone of inhibition at 1000 µg/disc", "setting": "[5]", "value": 45, "unit": "mm"}]}, {"compound": "CC/C=C\\C/C=C\\C/C=C\\C/C=C\\CCCCC(=O)O", "values": [{"measurement": "Activity", "setting": "Enterococcus faecalis [6]", "value": "Active"}, {"measurement": "Activity", "setting": "Bacillus subtilis [7]", "value": "Active"}, {"measurement": "Activity", "setting": "Pseudomonas aeruginosa", "value": "Active"}, {"measurement": "Activity", "setting": "Staphylococcus aureus [8]", "value": "Active"}, {"measurement": "Activity", "setting": "[9]", "value": "Active"}, {"measurement": "Activity", "setting": "Bacillus cereus [10]", "value": "Active"}, {"measurement": "Activity", "setting": "Pseudomonas putida", "value": "Active"}, {"measurement": "Activity", "setting": "Salmonella typhimurium", "value": "Active"}, {"measurement": "Activity", "setting": "Escherichia coli", "value": "Active"}]}, {"compound": "CCCCCC#CCC#CCC#CCC#CCCCC(=O)O", "values": [{"measurement": "inhibition", "setting": "Glycine max", "value": 95, "unit": "%"}]}]}
